Read-outs that look alike come from different tables or passages of the source.
How the values were obtained:
CCRF-CEM/FPGS^- = assay: Growth inhibition assay, FPGS-deficient mutant cells; format: cell-based, human; conditions: read-out: CCRF-CEM/FPGS^- IC50, (−) T, (−) H
[1] = tested on: CCRF-CEM human leukemia cell lines; assay: Growth inhibition assay, CCRF-CEM; format: cell-based
[2] = tested on: CCRF-CEM human leukemia cell lines; conditions: read-out: IC50, cell-based growth inhibition; reported as low as; cited from earlier work
[3] = molecular target: recombinant human aminoimidazole carboxamide ribonucleotide transformylase (hAICAR Tfase) (Homo sapiens, UniProt P31939); assay: hAICAR Tfase enzyme inhibition assay; format: biochemical
Outline: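 Recombinant human enzyme; method otherwise follows earlier work. Reaction kinetics followed for 2 min after initiation. Ki obtained from Dixon plots.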

[4] = alleviated by folic acid co-supplementation; cited from earlier work
CCRF-CEM/MTX = assay: Growth inhibition assay, RFC-deficient mutant cells; format: cell-based, human; conditions: read-out: CCRF-CEM/MTX IC50, (−) T, (−) H
GAR Tfase = conditions: read-out: Ki, GAR Tfase; cited from earlier work
[5] = tested on: solid murine and human tumors; conditions: tumors that did not respond to methotrexate; cited from earlier work
[6] = tested on: anti-folate resistant human leukemia cell lines; conditions: cited from earlier work
[7] = read-out: CCRF-CEM IC50, (+) T, (−) H, with thymidine, no hypoxanthine
[8] = read-out: CCRF-CEM IC50, (−) T, (+) H, no thymidine, with hypoxanthine
[9] = read-out: CCRF-CEM IC50, (−) T, (−) H, Table 1, no thymidine, no hypoxanthine
[10] = read-out: CCRF-CEM IC50, (−) T, (−) H, Table 2, parent cell line
[11] = read-out: Inhibition Ki, hAICAR Tfase, Dixon plots

Sequence of recombinant human aminoimidazole carboxamide ribonucleotide transformylase (hAICAR Tfase) (P31939 whole entry): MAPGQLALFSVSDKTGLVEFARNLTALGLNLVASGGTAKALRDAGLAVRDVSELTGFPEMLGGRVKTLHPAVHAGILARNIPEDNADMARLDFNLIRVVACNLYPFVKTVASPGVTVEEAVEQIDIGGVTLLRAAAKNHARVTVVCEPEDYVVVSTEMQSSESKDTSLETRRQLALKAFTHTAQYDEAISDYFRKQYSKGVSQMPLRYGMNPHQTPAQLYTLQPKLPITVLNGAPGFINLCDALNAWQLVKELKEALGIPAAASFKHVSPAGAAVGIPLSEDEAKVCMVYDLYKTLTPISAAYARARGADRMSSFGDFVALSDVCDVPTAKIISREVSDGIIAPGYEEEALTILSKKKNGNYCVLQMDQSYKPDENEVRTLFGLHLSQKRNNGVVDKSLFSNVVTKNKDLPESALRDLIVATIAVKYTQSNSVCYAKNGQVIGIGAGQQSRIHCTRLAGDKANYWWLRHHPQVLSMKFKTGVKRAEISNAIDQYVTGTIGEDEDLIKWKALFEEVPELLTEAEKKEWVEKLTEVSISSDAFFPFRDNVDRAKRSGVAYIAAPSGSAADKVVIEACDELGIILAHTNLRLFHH

| Compound | IC50 (CCRF-CEM/FPGS^-; FPGS-deficient mutant) | IC50 [1, 7] | IC50 [1, 8] | IC50 [1, 9] | IC50 (CCRF-CEM/MTX) | Ki [3, 11] | other results |
| --- | --- | --- | --- | --- | --- | --- | --- |
| Nc1nc2c(c(=O)[nH]1)C[C@@H](CCc1ccc(C(=O)N[C@@H](CCC(=O)O)C(=O)O)cc1)CN2 [3 Lometrexol, Lometrexol] |  |  |  |  |  |  | IC50 (CCRF-CEM/FPGS^-; Homo sapiens, CCRF-CEM): > 10 µM; IC50 ([1]; Homo sapiens, CCRF-CEM, read-out: CCRF-CEM IC50, (−) T, (+) H): > 10 µM; IC50 [2]: 0.0029 µM; Ki [3]: > 100 µM; Adverse effect in patients [4]: some patients suffered cumulative myelosuppression |
| CS[C@@H](CCCc1c(N)nc(N)[nH]c1=O)c1ccc(C(=O)NC(CCC(=O)O)C(=O)O)cc1 (stereo partly drawn) [10S-7, 10S-methylthio-DDACTHF] | 5 µM | 0.07 µM | > 10 µM | 0.05 µM | 0.06 µM | > 100 µM | IC50 [1, 10]: 0.06 µM |
| Nc1nc(N)c(CCCCc2ccc(C(=O)NC(CCC(=O)O)C(=O)O)cc2)c(=O)[nH]1 (stereo not shown) [DDACTHF] | > 10 µM | 3.6 µM | > 10 µM | 2.7 µM | > 100 µM | 20 µM | IC50 [1, 10]: 2.7 µM |
| CS[C@H](CCCc1c(N)nc(N)[nH]c1=O)c1ccc(C(=O)NC(CCC(=O)O)C(=O)O)cc1 (stereo partly drawn) [10R-8, 10R-methylthio-DDACTHF] |  | 0.08 µM | > 10 µM | 0.08 µM | 0.07 µM | > 100 µM | IC50 ([1]; read-out: IC50, CCRF-CEM growth inhibition): 0.08 µM |
| Nc1nc2ccc(CC(C=O)c3ccc(C(=O)N[C@@H](CCC(=O)O)C(=O)O)cc3)cc2c(=O)[nH]1 (stereo partly shown) [compound 4, 10-formyl-TDAF] |  |  |  |  |  |  | Ki (GAR Tfase): 0.26 µM |
| Nc1nc2c(c(=O)[nH]1)CC(CCc1ccc(C(=O)N[C@@H](CCC(=O)O)C(=O)O)cc1)CN2 (stereo partly shown) [DDATHF, 5,10-dideaza-5,6,7,8-tetrahydrofolic acid] |  |  |  |  |  |  | In vivo antitumor effect [5]: effective in vivo against solid murine and human tumors |
| Nc1nc(N)c(CCCC(C(=O)C(F)(F)F)c2ccc(C(=O)N[C@@H](CCC(=O)O)C(=O)O)cc2)c(=O)[nH]1 (stereo partly shown) [compound 5, 10-CF3CO-DDACTHF] | > 10 µM | 0.017 µM | > 10 µM | 0.016 µM |  | > 100 µM | Ki (GAR Tfase): 0.015 µM |
| COc1cc(NCc2ccc3nc(N)nc(N)c3c2C)cc(OC)c1OC [neutrexin (trimetrexate), trimetrexate] |  |  |  |  |  |  | Sensitivity of resistant cells with 90–99% loss of FPGS activity [6]: marked hypersensitivity |
